The record followed here is ChEMBL document CHEMBL4619723, “New CDK8 inhibitors as potential anti-leukemic agents - Design, synthesis and biological evaluation” (Bioorg Med Chem, 2020).

Some results are limits rather than exact numbers.

The test system of one test is OCI-AML-3. The test is described as follows: cells. As to conditions: Homo sapiens, OCI-AML-3, 48 h.
A further test deals with MV4-11. The test is described as follows: cells. As to conditions: Homo sapiens, MV4-11, 48 h.
The test system of the next test is MOLM-13. The test can be described thus: cells. As to conditions: Homo sapiens, MOLM-13, 48 h.
Another test has as its system NRK. The test can be described thus: cells. As to conditions: Rattus norvegicus, 48 h.
The subject of the next test is H9c2. The test can be described thus: cells. As to conditions: Rattus norvegicus, H9c2, 48 h.
For test [1], the target named is cAMP-dependent protein kinase catalytic subunit beta (Homo sapiens) (UniProt P22694). The test is described as follows: Inhibition of biotinylated ligand binding to wild-type human full length PKAC-beta (M1 to F351 residues) expressed in bacterial expression system at 50 nM measured after 1 hr by kinomescan assay relative to control.
The target of test [2] is Serine/threonine-protein kinase pim-2 (Homo sapiens) (UniProt Q9P1W9). The test can be described thus: Inhibition of biotinylated ligand binding to wild-type human partial length PIM2 (M1 to E291 residues) expressed in bacterial expression system at 50 nM measured after 1 hr by kinomescan assay relative to control.
For test [3], the target named is 1-phosphatidylinositol 3-phosphate 5-kinase (Homo sapiens) (UniProt Q9Y2I7). The test is described as follows: Inhibition of biotinylated ligand binding to wild-type human partial length PIKFYVE (F1512 to C2098 residues) expressed in mammalian expression system at 50 nM measured after 1 hr by kinomescan assay relative to control.
The target of test [4] is Cyclin-dependent kinase 19 (Homo sapiens) (UniProt Q9BWU1). The test can be described thus: Inhibition of biotinylated ligand binding to wild-type human partial length CDK11 (M1 to N360 residues) expressed in bacterial expression system at 50 nM measured after 1 hr by kinomescan assay relative to control. In outline:
(§1)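 T7 phage-tagged kinase lysates from E. coli BL21 were mixed with streptavidin beads carrying biotinylated ligand and 50 nM compound. Incubated 1 h at room temperature with shaking, washed, then eluted 30 min with 0.5 μM non-biotinylated ligand. Kinase was quantified by qPCR. POC = (test − positive)/(DMSO − positive) ×100, with a control compound as positive.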

The target of test [5] is Serine/threonine-protein kinase MAK (Homo sapiens) (UniProt P20794). The test is described as follows: Inhibition of biotinylated ligand binding to wild-type human partial length MAK (M1 to P314 residues) expressed in bacterial expression system at 50 nM measured after 1 hr by kinomescan assay relative to control.
Sequence of Serine/threonine-protein kinase MAK (Homo sapiens) (P20794 whole entry, the tested form may be a part): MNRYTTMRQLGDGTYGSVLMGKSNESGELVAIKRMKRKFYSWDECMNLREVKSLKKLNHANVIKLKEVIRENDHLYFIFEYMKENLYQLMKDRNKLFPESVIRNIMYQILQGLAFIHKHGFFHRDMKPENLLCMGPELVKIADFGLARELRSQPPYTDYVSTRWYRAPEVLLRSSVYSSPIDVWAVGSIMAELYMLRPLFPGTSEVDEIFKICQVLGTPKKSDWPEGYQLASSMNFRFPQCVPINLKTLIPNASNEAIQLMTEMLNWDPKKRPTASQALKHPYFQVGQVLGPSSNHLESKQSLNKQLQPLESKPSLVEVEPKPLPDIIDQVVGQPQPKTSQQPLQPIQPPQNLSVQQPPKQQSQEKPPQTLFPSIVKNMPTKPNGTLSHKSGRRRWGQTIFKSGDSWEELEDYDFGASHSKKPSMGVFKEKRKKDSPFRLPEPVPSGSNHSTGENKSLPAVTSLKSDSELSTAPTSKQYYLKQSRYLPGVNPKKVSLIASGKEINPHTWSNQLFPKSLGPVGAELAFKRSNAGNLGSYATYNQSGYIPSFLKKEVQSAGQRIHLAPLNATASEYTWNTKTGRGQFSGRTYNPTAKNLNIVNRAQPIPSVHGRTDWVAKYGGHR
Test [6] addresses Serine/threonine-protein kinase haspin (Homo sapiens) (UniProt Q8TF76). The test can be described thus: Inhibition of biotinylated ligand binding to wild-type human partial length HASPIN (I452 to K798 residues) expressed in mammalian expression system at 50 nM measured after 1 hr by kinomescan assay relative to control.
Test [7] concerns the target T1, Cyclin-dependent kinase 8 (Homo sapiens, UniProt P49336). The test can be described thus: Inhibition of biotinylated ligand binding to wild-type human partial length CDK8 (M1 to T360 residues) expressed in Escherichia coli BL21 at 50 nM measured after 1 hr by kinomescan assay relative to control. In outline: as §1
Test [8] has as its target Protein-tyrosine kinase 2-beta (Homo sapiens) (UniProt Q14289). The test is described as follows: Inhibition of biotinylated ligand binding to wild-type human full length PYK2 (M1 to E967 residues) expressed in bacterial expression system at 50 nM measured after 1 hr by kinomescan assay relative to control.
For test [9], the target named is cAMP-dependent protein kinase catalytic subunit alpha (Homo sapiens) (UniProt P17612). The test is described as follows: Inhibition of biotinylated ligand binding to wild-type human partial length PKAC-alpha (G10 to F351 residues) expressed in bacterial expression system at 50 nM measured after 1 hr by kinomescan assay relative to control.
Test [10] concerns the target Citron Rho-interacting kinase (Homo sapiens) (UniProt O14578). The test can be described thus: Inhibition of biotinylated ligand binding to wild-type human partial length CIT (M68 to E432 residues) expressed in bacterial expression system at 50 nM measured after 1 hr by kinomescan assay relative to control.
The target in test [11] is Hormonally up-regulated neu tumor-associated kinase (Homo sapiens) (UniProt P57058). The test is described as follows: Inhibition of biotinylated ligand binding to wild-type human partial length HUNK (A31 to K354 residues) expressed in bacterial expression system at 50 nM measured after 1 hr by kinomescan assay relative to control.
Test [12] concerns the target T1, Cyclin-dependent kinase 8. The test is described as follows: Inhibition of biotinylated ligand binding to wild-type human partial length CDK8 (M1 to T360 residues) expressed in Escherichia coli BL21 measured after 1 hr by kinomescan assay.
In test [13] the target is Phosphatidylinositol 5-phosphate 4-kinase type-2 gamma (Homo sapiens) (UniProt Q8TBX8). The test is described as follows: Inhibition of biotinylated ligand binding to wild-type human partial length PIP5K2C (M1 to A421 residues) expressed in mammalian expression system at 50 nM measured after 1 hr by kinomescan assay relative to control. In outline:
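Competition binding: compound (final 50 nM; 40x DMSO stocks) was incubated with kinase and biotinylated-ligand streptavidin beads in 20% SeaBlock, 0.17x PBS, 0.05% Tween 20 and 6 mM DTT at room temperature for 1 h. After washing, kinase was eluted with 0.5 μM non-biotinylated ligand for 30 min and measured by qPCR. Percent of control was referenced to DMSO (100%) and control compound (0%).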

Test [14] deals with Receptor-interacting serine/threonine-protein kinase 1 (Homo sapiens) (UniProt Q13546). The test is described as follows: Inhibition of biotinylated ligand binding to wild-type human partial length RIPK1 (M1 to K305 residues) expressed in bacterial expression system at 50 nM measured after 1 hr by kinomescan assay relative to control. A digest of the protocol:
(§2)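 Kinases expressed as tags on T7 phage grown in an E. coli BL21-derived host, with lysates cleared by centrifugation and filtration. Streptavidin beads carried biotinylated ligand and were blocked with biotin. Kinase, beads and compound were incubated in binding buffer (20% SeaBlock, 0.17x PBS, 0.05% Tween 20, 6 mM DTT) at room temperature for 1 h. Bound kinase was eluted with free ligand and quantified by qPCR. POC was set between DMSO (100%) and control compound (0%).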

Test [15] concerns the target Inhibitor of nuclear factor kappa-B kinase subunit epsilon (Homo sapiens) (UniProt Q14164). The test is described as follows: Inhibition of biotinylated ligand binding to wild-type human full length IKKE (M1 to V716 residues) expressed in bacterial expression system at 50 nM measured after 1 hr by kinomescan assay relative to control. A digest of the protocol: as §2

T1 sequence (P49336 whole entry, the tested form may be a part): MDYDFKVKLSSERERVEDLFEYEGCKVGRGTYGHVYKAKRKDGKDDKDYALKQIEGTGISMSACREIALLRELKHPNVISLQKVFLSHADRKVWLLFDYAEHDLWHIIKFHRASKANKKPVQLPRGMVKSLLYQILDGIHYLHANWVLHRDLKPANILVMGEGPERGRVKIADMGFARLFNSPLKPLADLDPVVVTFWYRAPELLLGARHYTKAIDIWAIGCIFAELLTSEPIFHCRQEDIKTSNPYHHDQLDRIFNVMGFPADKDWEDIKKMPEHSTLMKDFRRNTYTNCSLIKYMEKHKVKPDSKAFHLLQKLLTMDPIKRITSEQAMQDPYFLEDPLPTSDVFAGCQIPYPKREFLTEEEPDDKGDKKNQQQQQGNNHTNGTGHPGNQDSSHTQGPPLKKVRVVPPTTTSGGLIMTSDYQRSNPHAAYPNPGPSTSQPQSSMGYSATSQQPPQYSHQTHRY
Sequence of Cyclin-dependent kinase 19 (Homo sapiens) (Q9BWU1 whole entry, the tested form may be a part): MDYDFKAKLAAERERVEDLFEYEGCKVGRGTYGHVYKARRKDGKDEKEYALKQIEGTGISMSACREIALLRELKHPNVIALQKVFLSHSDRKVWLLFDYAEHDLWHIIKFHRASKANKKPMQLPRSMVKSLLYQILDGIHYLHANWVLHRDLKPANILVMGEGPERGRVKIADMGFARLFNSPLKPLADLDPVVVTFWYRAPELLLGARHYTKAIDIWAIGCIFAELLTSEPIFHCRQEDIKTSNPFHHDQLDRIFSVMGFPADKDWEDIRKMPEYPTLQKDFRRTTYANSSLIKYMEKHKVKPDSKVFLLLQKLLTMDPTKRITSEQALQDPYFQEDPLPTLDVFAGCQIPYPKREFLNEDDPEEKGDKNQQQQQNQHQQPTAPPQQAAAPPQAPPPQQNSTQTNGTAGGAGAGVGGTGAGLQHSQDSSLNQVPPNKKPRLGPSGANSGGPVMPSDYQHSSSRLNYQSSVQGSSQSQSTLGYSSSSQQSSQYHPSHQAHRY
Sequence of Receptor-interacting serine/threonine-protein kinase 1 (Homo sapiens) (Q13546 whole entry, the tested form may be a part): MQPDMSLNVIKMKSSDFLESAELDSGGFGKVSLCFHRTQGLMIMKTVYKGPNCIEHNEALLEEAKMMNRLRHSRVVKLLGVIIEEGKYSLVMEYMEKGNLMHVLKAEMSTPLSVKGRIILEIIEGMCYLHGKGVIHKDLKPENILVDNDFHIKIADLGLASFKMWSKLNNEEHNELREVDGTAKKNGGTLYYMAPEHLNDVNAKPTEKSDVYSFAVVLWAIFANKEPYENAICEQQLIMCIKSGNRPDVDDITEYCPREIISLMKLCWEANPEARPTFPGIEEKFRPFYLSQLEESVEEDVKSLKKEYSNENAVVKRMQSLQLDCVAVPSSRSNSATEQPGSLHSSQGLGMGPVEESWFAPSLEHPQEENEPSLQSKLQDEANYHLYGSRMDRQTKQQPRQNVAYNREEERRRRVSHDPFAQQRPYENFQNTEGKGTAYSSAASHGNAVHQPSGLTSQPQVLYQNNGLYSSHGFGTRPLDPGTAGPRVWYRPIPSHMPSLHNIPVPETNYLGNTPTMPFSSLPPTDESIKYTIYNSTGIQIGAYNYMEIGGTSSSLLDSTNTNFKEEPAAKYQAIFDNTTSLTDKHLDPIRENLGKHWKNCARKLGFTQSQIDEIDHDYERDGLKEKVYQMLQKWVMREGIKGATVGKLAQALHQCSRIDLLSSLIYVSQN
Sequence of Citron Rho-interacting kinase (Homo sapiens) (O14578 whole entry, the tested form may be a part): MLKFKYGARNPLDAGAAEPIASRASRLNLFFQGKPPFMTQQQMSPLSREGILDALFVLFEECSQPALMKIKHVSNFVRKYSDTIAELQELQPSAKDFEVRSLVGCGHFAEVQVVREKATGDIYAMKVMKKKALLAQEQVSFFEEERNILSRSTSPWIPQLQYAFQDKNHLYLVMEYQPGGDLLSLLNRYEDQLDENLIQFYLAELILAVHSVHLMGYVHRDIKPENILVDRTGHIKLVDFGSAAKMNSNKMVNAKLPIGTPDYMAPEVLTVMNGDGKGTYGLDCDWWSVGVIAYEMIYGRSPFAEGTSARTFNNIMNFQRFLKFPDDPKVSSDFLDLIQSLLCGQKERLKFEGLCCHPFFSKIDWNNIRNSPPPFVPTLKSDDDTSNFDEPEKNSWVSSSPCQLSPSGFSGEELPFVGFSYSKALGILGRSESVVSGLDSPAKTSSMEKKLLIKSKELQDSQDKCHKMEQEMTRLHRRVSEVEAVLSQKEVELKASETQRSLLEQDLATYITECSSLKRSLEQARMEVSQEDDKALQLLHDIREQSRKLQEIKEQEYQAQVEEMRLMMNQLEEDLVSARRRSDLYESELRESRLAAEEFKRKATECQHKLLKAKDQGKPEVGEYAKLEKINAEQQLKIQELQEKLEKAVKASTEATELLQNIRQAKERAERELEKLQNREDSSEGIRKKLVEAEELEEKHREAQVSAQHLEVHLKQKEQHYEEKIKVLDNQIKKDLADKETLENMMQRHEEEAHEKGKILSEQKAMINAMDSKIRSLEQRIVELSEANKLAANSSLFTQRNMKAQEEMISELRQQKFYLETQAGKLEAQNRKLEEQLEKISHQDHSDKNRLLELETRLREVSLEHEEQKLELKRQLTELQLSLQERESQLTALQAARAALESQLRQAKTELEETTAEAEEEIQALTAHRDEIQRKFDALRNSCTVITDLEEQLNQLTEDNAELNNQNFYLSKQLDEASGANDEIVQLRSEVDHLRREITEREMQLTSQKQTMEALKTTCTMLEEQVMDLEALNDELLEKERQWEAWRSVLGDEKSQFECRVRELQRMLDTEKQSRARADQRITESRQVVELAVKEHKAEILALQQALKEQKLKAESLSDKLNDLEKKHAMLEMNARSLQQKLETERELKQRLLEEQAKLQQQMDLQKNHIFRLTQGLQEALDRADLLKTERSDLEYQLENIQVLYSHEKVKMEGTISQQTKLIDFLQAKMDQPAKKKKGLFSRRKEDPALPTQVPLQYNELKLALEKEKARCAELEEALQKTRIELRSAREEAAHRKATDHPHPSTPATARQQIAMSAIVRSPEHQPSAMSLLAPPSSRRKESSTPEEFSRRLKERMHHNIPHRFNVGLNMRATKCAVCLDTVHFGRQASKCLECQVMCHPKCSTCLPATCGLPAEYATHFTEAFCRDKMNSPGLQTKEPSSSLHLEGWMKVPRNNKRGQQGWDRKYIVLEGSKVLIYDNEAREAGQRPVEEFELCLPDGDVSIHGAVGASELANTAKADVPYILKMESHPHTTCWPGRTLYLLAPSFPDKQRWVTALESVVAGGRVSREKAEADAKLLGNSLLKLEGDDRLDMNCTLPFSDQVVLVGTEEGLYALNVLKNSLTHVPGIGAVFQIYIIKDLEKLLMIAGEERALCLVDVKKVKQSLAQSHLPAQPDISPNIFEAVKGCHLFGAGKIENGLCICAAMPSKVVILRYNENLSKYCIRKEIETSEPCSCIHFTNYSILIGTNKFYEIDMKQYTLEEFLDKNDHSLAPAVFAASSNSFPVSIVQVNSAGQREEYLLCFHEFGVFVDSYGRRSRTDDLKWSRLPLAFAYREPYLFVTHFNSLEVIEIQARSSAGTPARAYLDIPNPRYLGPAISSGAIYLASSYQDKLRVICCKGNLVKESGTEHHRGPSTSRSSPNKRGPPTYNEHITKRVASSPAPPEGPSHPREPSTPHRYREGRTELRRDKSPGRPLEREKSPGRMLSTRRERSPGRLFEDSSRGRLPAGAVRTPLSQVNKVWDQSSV
Sequence of Inhibitor of nuclear factor kappa-B kinase subunit epsilon (Homo sapiens) (Q14164 whole entry, the tested form may be a part): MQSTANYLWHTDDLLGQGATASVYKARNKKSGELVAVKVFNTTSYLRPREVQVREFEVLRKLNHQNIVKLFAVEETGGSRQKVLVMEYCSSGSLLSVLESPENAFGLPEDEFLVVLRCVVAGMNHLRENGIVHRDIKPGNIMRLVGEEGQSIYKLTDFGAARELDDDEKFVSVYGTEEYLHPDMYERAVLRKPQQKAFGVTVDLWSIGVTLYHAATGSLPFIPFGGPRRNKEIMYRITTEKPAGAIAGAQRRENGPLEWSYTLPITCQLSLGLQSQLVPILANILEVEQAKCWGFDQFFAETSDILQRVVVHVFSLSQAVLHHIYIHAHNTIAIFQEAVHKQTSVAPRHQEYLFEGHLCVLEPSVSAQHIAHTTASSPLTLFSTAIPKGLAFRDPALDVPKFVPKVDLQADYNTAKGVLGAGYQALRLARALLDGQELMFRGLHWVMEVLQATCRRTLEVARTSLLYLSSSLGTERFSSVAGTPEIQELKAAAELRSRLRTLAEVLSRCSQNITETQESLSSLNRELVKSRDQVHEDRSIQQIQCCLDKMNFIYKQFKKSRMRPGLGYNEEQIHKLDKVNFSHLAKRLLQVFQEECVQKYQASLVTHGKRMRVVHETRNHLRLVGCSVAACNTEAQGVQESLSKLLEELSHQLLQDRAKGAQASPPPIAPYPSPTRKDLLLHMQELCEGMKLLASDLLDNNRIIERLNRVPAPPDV

What is called EC50 is the midpoint of the concentration-response curve. Read a low EC50 as a more potent agent. For `CN(C)[C@@H]1CC[C@@]2(C)[C@@H](CC[C@@H]3[C@@H]2CC[C@]2(C)C(c4cccnc4)=CC[C@@H]32)C1`, the EC50 with OCI-AML-3 was 10 µM; with MV4-11, 10.1 µM; in the test with MOLM-13, 10.2 µM; in the test with NRK, 29.7 µM; in the test on H9c2, 25 to 50 µM.

As for `CN(C)[C@@H]1CC[C@@]2(C)[C@@H](CC[C@@H]3[C@@H]2CC[C@]2(C)C(c4ccc5cnccc5c4)=CC[C@@H]32)C1`, the concentration giving a half-maximal response (EC50) is 2.7 µM with OCI-AML-3; 4.1 µM in the test with MV4-11; 3.9 µM in the test with MOLM-13; 7.1 µM in the test on NRK; 6.5 to 12.5 µM in the test on H9c2.

By inhibition is commonly meant the change of the read-out against control, counted positive when it falls. The low end stands for a response near the control, the high end for a response far below the control. The Kd is the concentration at which binding is half-saturated. Low values mean a tighter complex, high ones a looser complex. Consider `CN(C)[C@@H]1CC[C@@]2(C)[C@@H](CC[C@@H]3[C@@H]2CC[C@]2(C)C(c4ccc5ccncc5c4)=CC[C@@H]32)C1`, for which the inhibition in test [1], in [2], in [3], in test [4], in [5] and in [6] was greater than 80% throughout. Moreover, the inhibition in test [7], in test [8], in test [9], in test [10] and in test [11] was greater than 80% each time. Besides, the EC50 is 7.6 µM with OCI-AML-3; 5.5 µM in the test with MV4-11; 9 µM in the test on MOLM-13; 11.4 µM with NRK; 12.5 to 25 µM with H9c2. For the same molecule, binding in test [12] was put at a Kd of 0.018 µM.

Consider `CN(C)[C@@H]1CC[C@@]2(C)[C@@H](CC[C@@H]3[C@@H]2CC[C@]2(C)C(c4cncc(Cl)c4)=CC[C@@H]32)C1`, for which the inhibition in test [4], in [13], in test [7], in test [14] and in test [15] was greater than 80% each time. In addition, the EC50 with OCI-AML-3 is 7.5 µM; in the test on MV4-11, 8.6 µM; in the test on MOLM-13, 11.2 µM; with NRK it was 20.5 µM; in the test with H9c2, 12.5 to 25 µM. The same molecule had a Kd in [12] of 0.013 µM.
